Experimental data taken from ChEMBL document CHEMBL1127562, “N-substituted spirosuccinimide, spiropyridazine, spiroazetidine, and acetic acid aldose reductase inhibitors derived from isoquinoline-1,3-diones. 2” (J Med Chem, 1994).
The source made the active and inactive calls. The rule behind the calls is not given here.

What was measured:
Rattus norvegicus [1] = assay: Tested for in vivo inhibition of galactitol accumulation in the sciatic nerve of galactose-fed rats at the dose of 24; NS=Not significant; format: functional, organism-based
How it was run: (§1)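 Rats were given a 20% galactose diet for 4 days, with the test compound administered in the diet. Sciatic nerve galactitol accumulation was measured, and activity is given as % inhibition at the stated daily dose (mg/kg/day). Values are mean ± SEM, n = 6 animals; p < 0.01 unless indicated. NS means no significant inhibition of polyol accumulation.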

Rattus norvegicus [2] = assay: Tested for in vivo inhibition of galactitol accumulation in the lens of galactose-fed rats at the dose of 24 (mg/kg/day); NS=Not significant; format: functional, organism-based; settings: Lens of camera-type eye
[3] = target: Aldo-keto reductase family 1 member B1 (Bos taurus) (UniProt P16116); assay: Inhibition of aldose reductase activity in partially purified bovine lens preparation at 4*10 e-8 M
Rattus norvegicus [4] = assay: Tested for in vivo inhibition of galactitol accumulation in the lens of galactose-fed rats at the dose of 25.0 (mg/kg/day); NS=Not significant; format: functional, organism-based; settings: Lens of camera-type eye
Rattus norvegicus [5] = assay: Tested for in vivo inhibition of galactitol accumulation in the sciatic nerve of galactose-fed rats. at the dose of 25.0 (mg/kg/day); NS=Not significant; format: functional, organism-based
How it was run: (§2)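 Rats fed a 20% galactose diet for 4 days, with test compound given in the diet at the stated daily dose (mg/kg/day). Read-out is inhibition of galactitol (polyol) accumulation in sciatic nerve. Values are % inhibition, mean ± SEM of six animals; p < 0.01 unless marked (some p < 0.05). NS = no significant inhibition of polyol accumulation. Tolrestat was the reference standard.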

Rattus norvegicus [6] = assay: Tested for in vivo inhibition of galactitol accumulation in the lens of galactose-fed rats at the dose of 22 (mg/kg/day); NS=Not significant; format: functional, organism-based; settings: Lens of camera-type eye
Rattus norvegicus [7] = assay: Tested for in vivo inhibition of galactitol accumulation in the sciatic nerve of galactose-fed rats at the dose of 22 (mg/kg/day); NS=Not significant; format: functional, organism-based; how it was run: as §1
[8] = target: Aldo-keto reductase family 1 member B1 (Bos taurus) (UniProt P16116); assay: Inhibition of aldose reductase activity in partially purified bovine lens preparation at 10e-5 M
How it was run: (§3)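 Partially purified bovine lens aldose reductase. Reduction of DL-glyceraldehyde substrate followed spectrophotometrically. Activity expressed as average inhibition at the tested concentrations, 1×10^-5, 1×10^-6, 1×10^-7 and 4×10^-6 M as printed; IC50 in M where given.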

Rattus norvegicus [9] = assay: Tested for in vivo inhibition of galactitol accumulation in the sciatic nerve of galactose-fed rats at the dose of 24.8 (mg/kg/day); NS=Not significant; format: functional, organism-based; how it was run: as §1
Rattus norvegicus [10] = assay: Tested for in vivo inhibition of galactitol accumulation in the lens of galactose-fed rats at the dose of 24.8 (mg/kg/day); NS=Not significant; format: functional, organism-based; settings: Lens of camera-type eye
Rattus norvegicus [11] = assay: tTested for in vivo inhibition of galactitol accumulation in the sciatic nerve of galactose-fed rats at the dose of 54 (mg/kg/day); NS=Not significant; format: functional, organism-based; how it was run: as §2
Rattus norvegicus [12] = assay: Tested for in vivo inhibition of galactitol accumulation in the lens of galactose-fed rats at the dose of 54 (mg/kg/day); NS=Not significant; format: functional, organism-based; settings: Lens of camera-type eye
Rattus norvegicus [13] = assay: Tested for in vivo inhibition of galactitol accumulation in the sciatic nerve of galactose-fed rats at the dose of 26.2 (mg/kg/day); NS=Not significant; format: functional, organism-based; how it was run: as §1
Rattus norvegicus [14] = assay: Tested for in vivo inhibition of galactitol accumulation in the sciatic nerve of galactose-fed rats at the dose of 24.1 (mg/kg/day); NS=Not significant; format: functional, organism-based; how it was run: as §1
Rattus norvegicus [15] = assay: Tested for in vivo inhibition of galactitol accumulation in the lens of galactose-fed rats at the dose of 24.1 (mg/kg/day); NS=Not significant; format: functional, organism-based; settings: Lens of camera-type eye
Rattus norvegicus [16] = assay: Tested for in vivo inhibition of galactitol accumulation in the lens of galactose-fed rats at the dose of 4.9 (mg/kg/day); NS=Not significant; format: functional, organism-based; settings: Lens of camera-type eye
Rattus norvegicus [17] = assay: Tested for in vivo inhibition of galactitol accumulation in the sciatic nerve of galactose-fed rats.4.9 (mg/kg/day); NS=Not significant; format: functional, organism-based; how it was run: as §2
[18] = target: Aldo-keto reductase family 1 member B1 (Bos taurus) (UniProt P16116); assay: Compound was tested in vitro for inhibition of aldose reductase activity in partially purified bovine lens preparation at 10 e-8 M
Rattus norvegicus [19] = assay: Tested for in vivo inhibition of galactitol accumulation in the sciatic nerve of galactose-fed rats at the dose of 48 (mg/kg/day); format: functional; how it was run: as §2
Rattus norvegicus [20] = assay: Tested for in vivo inhibition of galactitol accumulation in the lens of galactose-fed rats at the dose of 48 (mg/kg/day); NS=Not significant; format: functional, organism-based; settings: Lens of camera-type eye
Rattus norvegicus [21] = assay: Tested for in vivo inhibition of galactitol accumulation in the lens of galactose-fed rats at the dose of 48 (mg/kg/day); format: functional, Lens of camera-type eye
Rattus norvegicus [22] = assay: Tested for in vivo inhibition of galactitol accumulation in the sciatic nerve of galactose-fed rats at the dose of 4.7 (mg/kg/day); format: functional; how it was run: as §1
Rattus norvegicus [23] = assay: Tested for in vivo inhibition of galactitol accumulation in the lens of galactose-fed rats at the dose of 4.7 (mg/kg/day); NS=Not significant; format: functional, organism-based; settings: Lens of camera-type eye
Rattus norvegicus [24] = assay: Tested for in vivo inhibition of galactitol accumulation in the lens of galactose-fed rats at the dose of 54.8 (mg/kg/day); NS=Not significant; format: functional, organism-based; settings: Lens of camera-type eye
Rattus norvegicus [25] = assay: Tested for in vivo inhibition of galactitol accumulation in the sciatic nerve of galactose-fed rats at the dose of 54.8 (mg/kg/day); format: functional; how it was run: as §2
[26] = target: Aldo-keto reductase family 1 member B1 (Bos taurus) (UniProt P16116); assay: Compound was tested in vitro for inhibition of aldose reductase activity in partially purified bovine lens preparation at 10e-5 M; Not significant; NS=Not significant; how it was run: as §3
Rattus norvegicus [27] = assay: Tested for in vivo inhibition of galactitol accumulation in the sciatic nerve of galactose-fed rats at the dose of 47 (mg/kg/day); NS=Not significant; format: functional, organism-based; how it was run: as §1
Rattus norvegicus [28] = assay: Tested for in vivo inhibition of galactitol accumulation in the sciatic nerve of galactose-fed rats at the dose of 55.4 (mg/kg/day); NS=Not significant; format: functional, organism-based; how it was run: as §2
Rattus norvegicus [29] = assay: Tested for in vivo inhibition of galactitol accumulation in the lens of galactose-fed rats at the dose of 55.4 (mg/kg/day); NS=Not significant; format: functional, organism-based; settings: Lens of camera-type eye
How it was run: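 Galactosemic rats were fed 20% galactose for 4 days, with the compound mixed into the diet. […] galactitol accumulation was measured, and activity is given as % inhibition at the stated daily dose (mg/kg/day). Values are mean ± SEM of six animals; p < 0.01 unless indicated. NS means no significant inhibition of polyol accumulation.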

O=C(O)CC1C(=O)N(Cc2nc3cc(C(F)(F)F)ccc3s2)C(=O)c2ccccc21 (configuration not stated) was tested. Which inhibition (Rattus norvegicus [1]) did it give?
Its inhibition is “inactive”.

And the inhibition (Rattus norvegicus [2])?
The inhibition was “inactive”.

What about the inhibition [3] of the same compound?
The inhibition was 65%.

For O=C(O)CC1C(=O)N(Cc2ccc(Br)cc2F)C(=O)c2ccc(Cl)cc21 (configuration not stated), which inhibition (Rattus norvegicus [4]) is on record?
The inhibition was “inactive”.

What about the inhibition [3] of the same compound?
Its inhibition is 57%.

And the inhibition (Rattus norvegicus [5])?
The inhibition was “inactive”.

For COc1c(CC(=O)O)c2ccccc2c(=O)n1Cc1ccc(Br)cc1F, which inhibition (Rattus norvegicus [6]) is on record?
The inhibition was “inactive”.

What about the inhibition (Rattus norvegicus [7]) of the same compound?
Its inhibition is “inactive”.

What does the source list for CCNC(=O)CC1C(=O)N(Cc2ccc(Br)cc2F)C(=O)c2ccccc21 (configuration not stated)?
inhibition [8]: inactive; inhibition (Rattus norvegicus [9]): inactive; inhibition (Rattus norvegicus [10]): inactive

How did the inhibition (Rattus norvegicus [11]) turn out when O=C1CC2(N1)C(=O)N(Cc1ccc(Br)cc1F)C(=O)c1ccc(F)cc12 (configuration not stated) was run?
The inhibition was “inactive”.

What about the inhibition (Rattus norvegicus [12]) of the same compound?
The inhibition was “inactive”.

With O=C(O)CN1C(=O)CC2(C1=O)C(=O)N(Cc1ccc(Br)cc1F)C(=O)c1ccc(F)cc12 (configuration not stated) as the compound, how does the inhibition (Rattus norvegicus [13]) read?
The inhibition was “inactive”.

What about the inhibition [8] of the same compound?
Its inhibition is 60%.

How did the inhibition [8] turn out when CONC(=O)CC1C(=O)N(Cc2ccc(Br)cc2F)C(=O)c2ccccc21 (configuration not stated) was run?
Its inhibition is 45%.

And the inhibition (Rattus norvegicus [14])?
The inhibition was “inactive”.

And the inhibition (Rattus norvegicus [15])?
Its inhibition is “inactive”.

With CN1C(=O)c2ccc(Cl)cc2C(CC(=O)O)C1=O (configuration not stated) as the compound, how does the inhibition (Rattus norvegicus [16]) read?
Its inhibition is “inactive”.

What about the inhibition (Rattus norvegicus [17]) of the same compound?
The inhibition was “inactive”.

And the inhibition [18]?
The inhibition was 35%.

For COC(=O)NC(=O)CC1C(=O)N(Cc2ccc(Br)cc2F)C(=O)c2ccccc21 (configuration not stated), which inhibition [8] is on record?
Its inhibition is 84%.

And the Inhibition (Rattus norvegicus [19])?
The Inhibition was 96%.

And the inhibition (Rattus norvegicus [20])?
The inhibition was “inactive”.

With O=C1c2ccccc2C2(CC(=O)N(N=C3CCCC3)C2=O)C(=O)N1Cc1ccc(Br)cc1F (configuration not stated) as the compound, how does the inhibition [8] read?
Its inhibition is “inactive”.

And the Inhibition (Rattus norvegicus [21])?
The Inhibition was 76%.

What about the Inhibition (Rattus norvegicus [22]) of the same compound?
The Inhibition was 86%.

And the inhibition (Rattus norvegicus [23])?
Its inhibition is “inactive”.

What about the Inhibition (Rattus norvegicus [19]) of the same compound?
Its Inhibition is 82%.

What does the source list for COC(=O)N(C(=O)OC)N1C(=O)CC2(C(=O)N(Cc3ccc(Br)cc3F)C(=O)c3ccccc32)C1=O (configuration not stated)?
inhibition [8]: inactive; inhibition (Rattus norvegicus [24]): inactive; Inhibition (Rattus norvegicus [25]): 50%

Which inhibition [26] does the source give for CN1C(=O)CC2(C(=O)N(Cc3ccc(Br)cc3F)C(=O)c3ccc(F)cc32)C(=O)N1C (configuration not stated) here?
Its inhibition is “inactive”.

What about the inhibition (Rattus norvegicus [27]) of the same compound?
Its inhibition is “inactive”.

What does the source list for O=C1c2ccccc2C2(CC(=O)N(NS(=O)(=O)C(F)(F)F)C2=O)C(=O)N1Cc1ccc(Br)cc1F (configuration not stated)?
inhibition [8]: inactive; inhibition (Rattus norvegicus [28]): inactive; inhibition (Rattus norvegicus [29]): inactive
